Hits are enriched below; roughly 1.3% of the tested compounds scored in any of these assays.
NR2E3 ag-1: activates human NR2E3 receptor; CHO-S Gal4-NCOR/VP16-NR2E3 two-hybrid, luciferase; inhibition of corepressor binding, % at 3.98 µM; actives 0.35% (n = 360,000); AID 602229;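 active means inhibition above the mean of all tested compounds plus 3 SD, cut at about 70% in these data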;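 further: 0% = DMSO with NR2E3 transfected cells and 100% = cells lacking NR2E3 construct; higher means lower luciferase signal from less NR2E3 corepressor binding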
Target sequence (Q9Y5X4 whole entry, looked up, the tested form may be a part): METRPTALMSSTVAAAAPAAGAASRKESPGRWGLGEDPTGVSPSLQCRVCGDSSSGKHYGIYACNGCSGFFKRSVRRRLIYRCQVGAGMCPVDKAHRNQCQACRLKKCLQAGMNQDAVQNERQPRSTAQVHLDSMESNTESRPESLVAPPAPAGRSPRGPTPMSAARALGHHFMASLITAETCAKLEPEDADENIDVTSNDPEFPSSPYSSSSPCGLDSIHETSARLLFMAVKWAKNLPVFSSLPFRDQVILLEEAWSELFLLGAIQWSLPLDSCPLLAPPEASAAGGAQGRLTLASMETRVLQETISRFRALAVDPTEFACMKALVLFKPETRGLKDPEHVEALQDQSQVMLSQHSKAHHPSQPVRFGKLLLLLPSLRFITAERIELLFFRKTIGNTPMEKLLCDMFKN
PP1 counter: PP1-alpha (human) inhibition in PP5 counter-screen | actives 0.9% (n = 320,000) | AID 2235 | purified PP1alpha, OMFP fluorescence | inhibition, % at 6.7 µM | P62136;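 active means inhibition above the mean inhibition of all tested compounds plus 3 SD, computed separately for each screening campaign, cut at about 15% in these data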
NR2E3 ag-2: activates human photoreceptor nuclear receptor NR2E3 | inhibition of corepressor binding, % at 4.78 µM | GST-NR2E3/biotin-RetCOR TR-FRET, 1536-well | actives 0.12% (n = 320,000) | Q9Y5X4;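 active means percent inhibition above the cutoff of mean plus 3 SD of all tested compounds, set per screening campaign, cut at about 20% in these data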;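 further: 0% = DMSO wells and 100% = biotin wells as full block of FRET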
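Material: NR2E3–RetCOR corepressor complex | Quantity: 1.35 nM GST-tagged NR2E3 final | Schedule: 5 h at 4 °C | Replication: Singlicate compound wells | Reagent: RetCOR corepressor, biotinylated, 7 nM | Controls: Biotin wells as high control, 0.6% DMSO wells as low control | Signal: TR-FRET, Eu(K)-anti-GST donor, streptavidin-D2 acceptor, ex 340, em 617/671 nm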
PP5 inh: blocks human protein phosphatase 5 activity; purified PP5c, OMFP substrate fluorescence; inhibition, % at 6.7 µM; actives 0.18% (n = 320,000);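 active means inhibition above the campaign's mean inhibition across all tested compounds plus 3 SD, cut at about 9.5% in these data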;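 further: 0% = DMSO only and 100% = 100 µM cantharidin control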
PP1 inh confirm: confirmation of human PP1 phosphatase inhibitors; inhibition, % at 6.7 µM; shares compounds with PP1 counter; actives 52% (n = 1,900); purified PP1alpha, OMFP substrate fluorescence;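 active means mean PP1 inhibition above a set limit taken from the earlier primary screen, cut at about 15% in these data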
PP5 counter: PP5 phosphatase inhibition, counter-screen for PP1 inhibitors; shares compounds with PP1 counter; purified PP5c, OMFP fluorescence; inhibition, % at 6.7 µM; actives 4% (n = 1,900);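 active means mean PP5 inhibition over triplicate wells above about 9.5% taken from the earlier PP1 screen, limit read from the data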
* marks the source's active call; other numbers are inactive results; x = not tested or not shown.

SMILES	NR2E3 ag-1	PP1 counter	NR2E3 ag-2	PP5 inh	PP1 inh confirm	PP5 counter
C[C@H]1CN([C@@H](C)CO)C(=O)CCCn2nncc2CO[C@H]1CN(C)S(=O)(=O)c1ccc(Oc2ccccc2)nc1	-1	x	x	x	x	x
Cc1ccccc1Nc1nnc(SCc2nc3ccccc3c(=O)[nH]2)s1	x	22*	4	1	2	-8
COc1ccc(/C=C2\SC(=O)N(CCC(=O)Nc3ccc(S(=O)(=O)Nc4nccs4)cc3)C2=O)cc1	6	21*	-1	4	10	1
CCN(Cc1ccccc1)S(=O)(=O)c1ccc(C(=O)N(CCCN(C)C)c2nc3c(C)c(C)ccc3s2)cc1	22	19*	1	5	-3	3
Cc1ccccc1NC(C)C(=O)N/N=C/c1c[nH]c2ccccc12 (centres undefined)	-2	2	0	4	x	x
Cc1cccc(OCc2nnc(SCC(=O)N3c4ccccc4CCc4ccccc43)o2)c1	-23	19*	3	2	4	-1
O=CNc1c(Cl)cc2c(c1Cl)Cc1cc([N+](=O)[O-])ccc1-2	-24	x	x	x	x	x
CC(C)=CCc1c(O)cc2oc3c(CC=C(C)C)c(O)c(O)c(CC=C(C)C)c3c(=O)c2c1O	-35	39*	2	4	33*	0
O=c1cc(O)nc(SCc2ccccc2)n1-c1ccc(Cl)cc1	-8	21*	3	1	4	-2
CC1(OC(=O)c2ccco2)C(=O)C=C2C=C(c3ccsc3)OC=C2C1=O (centres undefined)	x	18*	2	1	8	-5
CC1CCCCN1CCCNC(=O)CN1C(=O)c2cccnc2Oc2ccccc21 (centres undefined)	-17	-3	3	2	x	x
COc1ccc(C[C@H]2CN3C(=NC[C@H]3Cc3ccccc3)N2CCNC(=O)c2ccc(C)c(Br)c2)cc1	36	19*	-2	1	-5	1
CC[n+]1c(/C=C/N(C)c2ccccc2)n(-c2ccccc2)c2ccc(-c3nc4ccccc4s3)cc21	91*	36*	-1	2	8	0
COc1cc(/C=N/NC(=O)CSc2ccccn2)ccc1O	-5	-2	1	-2	x	x
Nc1nonc1-n1nnc(C(=O)N/N=C/c2cccc(Cl)c2)c1-c1cccs1	-2	4	0	10	x	x
CCOC(=O)C1=CCN(S(C)(=O)=O)C1c1ccc(C)cc1 (centres undefined)	-4	x	x	x	x	x
CCCC[n+]1c2ccccc2cc2ccccc21	-18	22*	0	3	19*	0
CCN(CC(=O)NC1CCS(=O)(=O)C1)Cc1nc2c(Br)cc(Br)cc2c(=O)[nH]1 (centres undefined)	-10	-3	17	0	x	x
Cc1ccc(C(C)C)c(OCc2ccc(C(=O)N/N=C/c3cccc(O)c3O)cc2)c1	-7	23*	1	2	18*	0
Cc1ccc(NC(=O)CSc2nc(NS(=O)(=O)c3ccccc3)cc(=O)[nH]2)cc1	-3	22*	-2	4	-1	-6
Cc1cc(C(=O)COC(=O)c2ccc[nH]c2=O)c(C)n1-c1ccc(Br)cc1	-82	18*	1	3	8	-6
O=C(/C=C/c1ccccc1)NC(=S)NNC(=O)Cc1cccs1	-18	24*	-3	-1	17*	-4
CCCC(=O)NC(c1ccco1)c1cc(Cl)c2cccnc2c1O (centres undefined)	-22	7	7	2	x	x
N#Cc1ccccc1OCC(=O)Nc1nc(-c2ccccn2)cs1	24	x	x	x	x	x
CCc1nc2c(OCc3ccc(Cl)cc3Cl)cccn2c1N(C)C(=O)CC(C)C	37	x	x	x	x	x
SMILES	NR2E3 ag-1	PP1 counter	NR2E3 ag-2	PP5 inh	PP1 inh confirm	PP5 counter
Cc1cc2cc(CNC(=O)c3cc4ccccc4o3)ccc2n1C	x	22*	5	5	9	-2
C[C@H]1CN([C@@H](C)CO)C(=O)CCCn2cc(nn2)CO[C@@H]1CN(C)C(=O)Oc1ccccc1	1	x	x	x	x	x
COC(=O)c1ccc(OC(=O)C23CCC(C)(C(=O)O2)C3(C)C)cc1 (centres undefined)	-22	-1	6	0	x	x
CCc1ccc(S(=O)(=O)Nc2ccc(O)c3c(=O)cc(-c4ccccc4Cl)oc23)cc1	-13	11	-1	4	x	x
COC(=O)c1sc(N)c(C(=O)OC)c1COC(=O)[C@@H](NS(=O)(=O)c1cccc(Cl)c1)C(C)C	9	2	-1	3	x	x
Cc1cc(C(=O)NNC(=O)c2ccc(NC(=O)CC#N)cc2)c(C)o1	-37	0	4	1	x	x
O=C(Nc1cccc(S(=O)(=O)NC2=NCCC2)c1)c1cc(-c2ccco2)nc2ccccc12	-7	26*	1	1	6	-5
CCCCOc1cccc(C2C(C(=O)c3ccc(C)o3)=C(O)C(=O)N2c2nnc(C)s2)c1 (centres undefined)	-41	x	x	x	x	x
Nc1[nH]c(C(=O)c2ccccc2)c(-c2ccc(C(F)(F)F)cc2)c1C(=O)NCc1ccc(Cl)cc1Cl	-3	x	x	x	x	x
CN(C)/C=C/C(=O)c1ccc(Br)cc1	-7	3	5	0	x	x
CCCCc1cc(=O)oc2cc(OCC(=O)Nc3ccccn3)ccc12	-78	0	-4	0	x	x
O=C(/C=C/c1ccc(OCCCF)cc1)Nc1ccnc(-c2cccnc2)n1	-2	22*	-1	-1	22*	-4
Cc1cc(-n2cnnn2)cc(C)c1S(=O)(=O)NCCOc1ccccc1	-7	1	-1	-1	x	x
O=c1c(Cl)c(N/N=C/c2ccc(Br)cc2)cnn1-c1ccccc1	-16	24*	1	4	22*	-3
CC12CCC(C(=O)Nc3ccncc3)(CC1O)C2(C)C (centres undefined)	-24	-4	3	2	x	x
Cc1ccc(C)c(Cn2nnc3c(=O)[nH]c(C4CCN(S(=O)(=O)c5ccc(S(=O)(=O)NC6CC6)cc5)CC4)nc32)c1	-29	18*	4	5	15*	5
COc1ccc(CCNC(=O)COc2ccc(S(=O)(=O)NCC(C)C)cc2Cl)cc1OC	-26	18*	1	2	-1	0
CN(C(=O)C1CCC(=O)N(CCCN2CCCC2=O)C1)C(C1CC1)C1CC1 (centres undefined)	-1	-2	0	1	x	x
